From PubChem BioAssay
procasp7 counter – procaspase-7 activators, primary screen, counter-screen for procaspase-3 activator project, biochemical, absorbance, HTS, human | Caspase-7 (Homo sapiens), P55210 | recombinant procaspase-7, Ac-DEVD-pNA absorbance 405 nm; D23A/D198A/D206A triple mutant, cannot self-cleave; scale: DMSO 0, 5 µM enzyme 100 | activation, % at 8.5 µM | 330,000 tested, 0.093% active | AID 463210, 2010;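 active = percent activation above the screen-wide mean plus 3 SD, cut at about 25% in these data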
Target sequence (P55210 whole entry D23A/D198A/D206A): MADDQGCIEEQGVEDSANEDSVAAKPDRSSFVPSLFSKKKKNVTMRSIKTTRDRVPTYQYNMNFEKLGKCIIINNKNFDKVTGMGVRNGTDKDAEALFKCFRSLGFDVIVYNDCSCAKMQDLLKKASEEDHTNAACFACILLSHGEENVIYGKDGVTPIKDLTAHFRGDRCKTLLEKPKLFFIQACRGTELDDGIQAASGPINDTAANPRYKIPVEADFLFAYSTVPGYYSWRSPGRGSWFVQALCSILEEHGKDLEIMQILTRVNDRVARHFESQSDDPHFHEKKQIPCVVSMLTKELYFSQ
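Assay system: Uncleavable procaspase-7 mutant enzyme / Input: 2 µM procaspase-7 mutant as dispensed / Dosing: single nominal 8.5 µM compound dose, 0.8% DMSO final / Timing: 1 h enzyme–compound preincubation and 2 h substrate reaction, both 25 °C / Detection: p-Nitroaniline absorbance at 405 nm, read at 0 and 120 min / Replication: singlicate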
FXN GAA850 act – FXN promoter activators, primary screen, cell-based, luciferase luminescence, HEK293 lucGAA850 | HEK293 lucGAA850 FXN promoter luciferase reporter, 24 h; percent of 10 µM SAHA response | activation, % at 6 µM | 360,000 tested, 0.56% active | AID 540364, 2011;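 active = activation above the average of all compounds screened plus 3 SD, cutoff fixed separately per campaign, cut at about 7.5% in these data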
procasp3 activ – activators of human procaspase-3 D3A mutant, primary screen, biochemical, absorbance, PC-3 D3A mutant, single concentration; activation, % at 8.5 µM; Caspase-3 (Homo sapiens), P42574; 330,000 tested, 0.11% active; recombinant procaspase-3 D3A, Ac-DEVD-pNA absorbance 405 nm;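 active = activation above the mean of all tested compounds plus 3 SD, cut at about 21% in these data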
Target sequence (P42574 whole entry D9A/D28A/D175A): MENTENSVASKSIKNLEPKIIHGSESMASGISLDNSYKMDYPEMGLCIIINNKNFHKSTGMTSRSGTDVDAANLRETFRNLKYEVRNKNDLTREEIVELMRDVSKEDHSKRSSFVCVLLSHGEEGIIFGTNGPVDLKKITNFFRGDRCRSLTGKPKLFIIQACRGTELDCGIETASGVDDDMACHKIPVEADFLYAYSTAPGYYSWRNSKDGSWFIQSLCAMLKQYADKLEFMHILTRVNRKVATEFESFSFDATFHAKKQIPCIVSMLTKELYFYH
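Assay system: Autoprocessing-dead procaspase-3 D3A mutant enzyme; also added: Ac-DEVD-pNA; doses: one concentration, 8.5 µM nominal, 0.8% DMSO; times: 1 h compound preincubation, 2 h substrate hydrolysis at 25 °C; technique: 405 nm absorbance of p-nitroaniline, reads at 0 and 120 min; measure: % activation between DMSO and enzyme-spiked controls; repeats: single replicate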
GAA30 FXN cntr – GAA30 FXN promoter activators, confirmation, counter-screen for GAA850 frataxin promoter activator project, cell-based, luminescence, HEK293, lucGAA30, triplicate; AID 588350, 2011; 1,900 tested, 66% active; activation, % at 6 µM; shares compounds with FXN GAA850 act; HEK293 lucGAA30 FXN promoter luciferase, 24 h; DMSO = 0%, 5 µM ipriflavone = 100%;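 active = mean activation above the mean of solvent-only control wells plus 3 SD, cut at about 22% in these data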;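 also: counterscreen of GAA850 promoter hits where activity marks nonselective or luminescence artifacts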
FXN GAA850 conf – FXN GAA850 promoter activators in reporter cells, confirmation, cell-based, luminescence, HEK293 lucGAA850, triplicate. shares compounds with FXN GAA850 act. HEK293 lucGAA850 FXN promoter luciferase reporter, 24 h; 100% = activation by SAHA. activation, % at 6 µM. 1,900 tested, 86% active. AID 588351, 2011;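 active = mean activation above a set limit taken from the primary screen, cut at about 8% in these data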
Large screens that a line does not name were inactive (follow-up assays come after a bar, where shown). In the library only some 0.7% were active in any assay of this set; here they are far more common.

CSc1ncccc1C(=O)OCC(=O)N1CC(=O)Nc2ccccc21	none
CCSc1nc2ccc(OC)cc2cc1C#N	none
CCOC(=O)c1c(NC(=O)CSc2nnc(-c3c[nH]c4ccccc34)n2CCOC)sc2c1CCCCC2	FXN GAA850 act 17 | GAA30 FXN cntr inactive | FXN GAA850 conf 8.2
CCN(C(=O)CSc1nnc(CNc2cccc(OC)c2)n1C1CCCCC1)C1CCS(=O)(=O)C1 (stereo unspecified)	none
Cc1cc2oc(C(=O)NCc3ccccc3)cc(=O)c2cc1C	none
COc1ccccc1N1CCN(c2cc(=O)n(-c3ccc(Br)cc3)c(=O)[nH]2)CC1	FXN GAA850 act 11.3 | GAA30 FXN cntr inactive | FXN GAA850 conf 12.0
COC(OC)c1ccc(C#N)c(=O)[nH]1	none
Cc1csc(=O)n1CC(=O)OCC(=O)Nc1ccc(F)c(F)c1F	none (no result: procasp7 counter, procasp3 activ)
COc1cc(C)c(NC(=O)Cc2ccsc2)cc1OC	none
Cc1ccc2nc3c(cc(S(=O)(=O)c4ccccc4)c(=N)n3Cc3ccco3)c(=O)n2c1	FXN GAA850 act 9.3 | GAA30 FXN cntr 22 | FXN GAA850 conf inactive
COc1ccc(C2=Nn3c(nnc3-c3ccco3)SC2)cc1OC	FXN GAA850 act 10.5 | GAA30 FXN cntr 36.8 | FXN GAA850 conf 19.6
CCOC(=O)c1cnn2c(C)cc(-c3ccc(F)cc3)nc12	FXN GAA850 act 8.3 | GAA30 FXN cntr 112.3 | FXN GAA850 conf 36.6
COc1ccccc1NC(=O)Nc1nc(C(N)Cc2ccc(C(F)(F)F)cc2)cs1 (stereo unspecified)	none (no result: procasp7 counter, procasp3 activ)
COc1ccc(-n2c(=S)[nH]c3cc(C(=O)Nc4cccc(C)c4)ccc3c2=O)cc1	none
O=c1[nH]ncc(N/N=C/c2ccccc2)c1Cl	none
Nc1nc(N)nc(-c2cc(F)ccc2O)n1	FXN GAA850 act 12 | GAA30 FXN cntr 67 | FXN GAA850 conf 42
CCOc1ccc2nc(SCC#N)c(C#N)cc2c1	FXN GAA850 act 8.2 | GAA30 FXN cntr 108 | FXN GAA850 conf 32
CCC/C=C/c1ccc(CN2C(C(C)C)C(=O)N(Cc3cn(CC4CCCCC4)nn3)CCS2(=O)=O)cc1 (stereo unspecified)	FXN GAA850 act 7.9 (no result: procasp7 counter, procasp3 activ) | GAA30 FXN cntr inactive | FXN GAA850 conf inactive
COc1ccc(C)cc1S(=O)(=O)NNc1nc(C)cc(C)n1	none
COc1cccc(C(=O)/C=C2\NCCc3cc(OC)c(OC)cc32)c1	none
COc1ccccc1N1CCN(c2cc(=O)n(-c3ccc(Cl)cc3)c(=O)[nH]2)CC1	none
Cc1ccc(/C(N)=N/OC(=O)c2cccs2)cc1	none
CC[C@]1(C(=O)OC)[C@H]2C(=O)N(Cc3ccccc3)C(=O)[C@H]2[C@H]2CN=C(SCc3ccc(C(=O)OC)cc3)N21	FXN GAA850 act 9.5 | GAA30 FXN cntr inactive | FXN GAA850 conf 11
CC1CCN(C(=O)CN2C(=O)C(=O)c3ccccc32)CC1	FXN GAA850 act 13 | GAA30 FXN cntr 22 | FXN GAA850 conf 8.3
CCOc1ccc(N(C(=O)c2ccc(S(=O)(=O)N3CCCC3)cc2)C2C=CS(=O)(=O)C2)cc1 (stereo unspecified)	none
O=C(c1ccc(-c2ccc([N+](=O)[O-])cc2)o1)N1CCCCC1	FXN GAA850 act 8.5 | GAA30 FXN cntr 125 | FXN GAA850 conf 44
CC(=O)Nc1ccc(N(CC(O)Cn2c3ccccc3c3ccccc32)S(=O)(=O)c2ccc(C)cc2)cc1 (stereo unspecified)	FXN GAA850 act 16.4 | GAA30 FXN cntr inactive | FXN GAA850 conf 12.4
Cc1ccc(-c2nc(N)c3c(-c4ccc(C)cc4)nn(C(C)(C)C)c3n2)cc1	none
O=C(/C=C/c1ccccc1)CC(=O)c1ccccc1O	FXN GAA850 act 8.9 | GAA30 FXN cntr 72 | FXN GAA850 conf 29
Fc1ccc(F)c(C2=NNC(=Nc3ccccc3F)SC2)c1	none
Cc1ccccc1OCC(=O)Nc1cccc(Cl)c1C	none
COC(=O)c1c(-c2cccs2)csc1NC(=O)c1cccnc1	FXN GAA850 act 9.8 | GAA30 FXN cntr 69.4 | FXN GAA850 conf 25.7
CC(NCC(=O)Nc1ccccc1C(=O)NC1CC1)c1ccco1 (stereo unspecified)	none (no result: procasp7 counter, procasp3 activ)
N#Cc1ccccc1NC(=O)c1ccc2c(Cl)c3c(nc2c1)CCCC3	none
O=C(Nc1ccccc1N1CCOCC1)c1ccccc1NS(=O)(=O)c1ccc(F)cc1	none
Cc1cc(-c2ccc(F)cc2)nc2cc(C(N)=O)nn12	none
COc1ccc(CN2CCNC(=O)C2CC(=O)NCCC2=CCCCC2)c(F)c1 (stereo unspecified)	none
CCN(CC)S(=O)(=O)c1ccc(C(=O)OCn2c(SC)nnc(C)c2=O)cc1	none
Cc1ccc(OCCSc2nc(N)cc(N)n2)cc1	FXN GAA850 act 9.1 | GAA30 FXN cntr 110 | FXN GAA850 conf 37
c1cnc2ccc(C(c3nnnn3C3CCCCC3)N3CCN4CCCC4C3)cc2c1 (stereo unspecified)	none
COc1ccc(C(=O)NCC2(c3ccc(OC)c(OC)c3)CCCC2)c(OC)c1	none
COCC(C)NC(=O)NC(=O)c1ccc(Cl)cc1 (stereo unspecified)	none
Cc1ccc(-n2ncc(Cl)c2C(=O)NC2CC2)cc1	FXN GAA850 act 8.6 | GAA30 FXN cntr 110 | FXN GAA850 conf 32
CCOC(=O)c1[nH]c2ccc(F)cc2c1NC(=O)c1ccccc1C(=O)O	none (no result: procasp7 counter, procasp3 activ)
O=C(COc1ccc(Cl)cc1)NNC(=O)c1ccc2c(=O)n3c(nc2c1)CCC3	none
CC(C)C(=O)Nc1ccc2nn(-c3ccc(F)cc3)nc2c1	none
CCOc1ccc(/C=C/C2=NNC(=O)CC2)cc1	none
COc1ccc(Cn2nnnc2CN(Cc2cc3ccc(C)cc3[nH]c2=O)C2CCCC2)cc1	none
Cn1ncc2c1ncn1nc(COc3ccc4ccccc4c3)nc21	none
CC(C)(C)OC(=O)CC(S(=O)(=O)c1ccccc1)S(=O)(=O)c1ccccc1	FXN GAA850 act 18 (no result: procasp7 counter, procasp3 activ) | GAA30 FXN cntr inactive | FXN GAA850 conf 42
COCCNC(=O)c1cc(-c2cccs2)on1	FXN GAA850 act 15.1 | GAA30 FXN cntr 145.3 | FXN GAA850 conf 69.9
O=C(Nc1ccc2nc(-c3cccs3)[nH]c2c1)c1cccs1	none
N#C/C(=C\c1cccs1)C(=O)Nc1nccs1	FXN GAA850 act 9.2 | GAA30 FXN cntr 106 | FXN GAA850 conf 28
CCN(C[C@H]1N[C@@](CC)(C(=O)OC)[C@H]2C(=O)N(Cc3ccccc3)C(=O)[C@@H]12)C(=O)Nc1ccc(C(F)(F)F)cc1	FXN GAA850 act 8.4 | GAA30 FXN cntr 27 | FXN GAA850 conf 14
CC(C)CN(CCCNC(=O)CN1N=C(c2ccc(Cl)cc2)CCC1=O)CC(C)C	none
COc1cc(CCC(N)c2cccc(O)c2)cc(OC)c1OC (stereo unspecified)	none (no result: procasp7 counter, procasp3 activ)
